We go through 15 compounds from ChEMBL document CHEMBL3992530, “Polar aromatic periphery increases agonist potency of spirocyclic free fatty acid receptor (GPR40) agonists inspired by LY2881835” (Eur J Med Chem, 2017).

SMILES strings stand for the structures.

Series [1] has as its target T1, Free fatty acid receptor 1 (Homo sapiens, UniProt O14842). Briefly: Agonist activity at human GPR40 expressed in CHO cells assessed as increase in intracellular calcium flux at 5 uM by Fluo-8 dye based FLIPR assay relative to GW9508. The series is classed as functional, cell-based.
Series [2] has as its target T1, Free fatty acid receptor 1. Briefly: Agonist activity at human GPR40 expressed in CHO cells assessed as increase in intracellular calcium flux by Fluo-8 dye based FLIPR assay. The series is classed as functional, cell-based. The gist of the method:
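Stable CHO-GPR40 line (human receptor), seeded at 12,500 cells/well 24 h before assay. Cells were loaded 1 h with Fluo-8 calcium dye and read on FLIPR Tetra. Agonist response was taken as the maximum fluorescence change over baseline. Dose-response testing gave EC50 from fitted concentration-response curves, with GW9508 run alongside as positive control.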

The target in series [3] is T2, Free fatty acid receptor 3 (Homo sapiens, UniProt O14843).
T2 sequence (O14843 whole entry): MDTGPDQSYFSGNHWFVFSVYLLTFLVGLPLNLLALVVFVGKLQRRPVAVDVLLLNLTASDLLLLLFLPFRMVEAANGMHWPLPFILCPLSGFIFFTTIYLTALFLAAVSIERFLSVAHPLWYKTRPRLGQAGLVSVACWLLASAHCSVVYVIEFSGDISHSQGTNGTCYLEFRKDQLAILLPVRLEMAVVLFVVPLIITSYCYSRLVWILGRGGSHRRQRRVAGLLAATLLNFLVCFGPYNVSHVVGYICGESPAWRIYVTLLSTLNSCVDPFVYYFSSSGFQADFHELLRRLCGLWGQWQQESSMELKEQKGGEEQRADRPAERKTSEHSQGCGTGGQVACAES
Kind of series: Agonist activity at human FFA3 receptor expressed in CHO cells assessed as increase in intracellular calcium flux by Fluo-8 dye based FLIPR assay. The series is classed as functional, cell-based. The gist of the method:
(§1)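 Separate CHO lines stably expressing GPR41, GPR43 or GPR120 (from ECACC) were used for specificity screening in the same format as the FFA1 assay. Cells were plated at 12,500/well 24 h ahead, loaded 1 h with Fluo-8 calcium dye, and read on a FLIPR Tetra. Response was taken as the maximum fluorescence change over baseline.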

Series [4] can be described thus: Intrinsic clearance in Balb/c mouse liver microsomes at 2 uM in presence of NADPH by HPLC-MS analysis. The class given is ADME, microsome. The gist of the method:
(§2)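 Microsomes from pooled (50) perfused livers of male BALB/c mice, 0.42 mg protein/mL, in 100 mM K-phosphate pH 7.4 with MgCl2 3.3 mM, NADPH 3 mM, G6P 5.3 mM and G6PDH 0.67 U/ml. Compound was 2 μM (1.6% solvent) at 37°C, sampled at five points over 40 min in duplicate. Reactions were quenched with acetonitrile and analysed by HPLC-MS/MS. kel came from ln(AUC) vs time, T1/2 = 0.693/kel, and CLint was scaled per mg microsomes.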

Series [5] can be described thus: Kinetic aqueous solubility of the compound in PBS buffer […] at pH 7.4 by UV-Visible spectrophotometric analysis. The series is classed as physicochemical. Particulars: read-out: Kinetic_solubility. The essentials:
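Kinetic solubility: a 40 mM DMSO stock was diluted to a nominal 800 μM in duplicate in PBS (138 mM NaCl, 2.7 mM KCl, 10 mM K-phosphate, pH 7.4, 2% final DMSO). Samples were shaken 2 h at 25°C and then filtered. Filtrates were diluted 2-fold in methanol and quantified by UV scan (200-550 nm) against 0, 200 and 400 μM calibrants in 50% methanol/PBS. Values average n = 4.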

The nature of series [6]: Half life in Balb/c mouse liver microsomes at 2 uM in presence of NADPH by HPLC-MS analysis. The series is classed as ADME, microsome. The essentials:
as §2

Series [7] is described as follows: Apparent permeability from apical to basolateral direction in human Caco2 cells at 10 uM after 2 hrs by HPLC-MS analysis. The series is classed as ADME, cell-based. Particulars: Caco-2. The gist of the method:
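Caco-2 cells were grown to 70–80% confluence, then seeded at 1x10⁵ cells/well on 24-well semipermeable inserts and washed twice with PBS. Compound was 10 μM in HBSS with 5,6 mM glucose and 10 mM HEPES, pH 7.4, applied apically in duplicate for 2 h at 37 °C. Receiver concentrations were measured by HPLC-MS, and Papp was computed from acceptor volume, insert area, time and acceptor/initial donor concentration.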

In series [8] the target is T3, Free fatty acid receptor 2 (Homo sapiens, UniProt O15552).
T3 sequence (O15552 whole entry): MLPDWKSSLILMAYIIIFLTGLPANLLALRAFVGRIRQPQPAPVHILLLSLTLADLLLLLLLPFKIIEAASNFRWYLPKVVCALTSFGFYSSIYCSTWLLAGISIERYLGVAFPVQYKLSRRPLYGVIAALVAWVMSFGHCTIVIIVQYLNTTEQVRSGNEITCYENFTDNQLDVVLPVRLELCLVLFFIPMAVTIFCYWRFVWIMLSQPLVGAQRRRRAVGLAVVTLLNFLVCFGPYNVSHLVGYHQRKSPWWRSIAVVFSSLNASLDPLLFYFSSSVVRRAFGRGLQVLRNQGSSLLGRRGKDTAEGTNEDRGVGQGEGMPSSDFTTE
Briefly: Agonist activity at human FFA2 receptor expressed in CHO cells assessed as increase in intracellular calcium flux by Fluo-8 dye based FLIPR assay. The class given is functional, cell-based. The gist of the method:
as §1

The target in series [9] is T4, Free fatty acid receptor 4 (Homo sapiens, UniProt Q5NUL3).
T4 sequence (Q5NUL3 whole entry): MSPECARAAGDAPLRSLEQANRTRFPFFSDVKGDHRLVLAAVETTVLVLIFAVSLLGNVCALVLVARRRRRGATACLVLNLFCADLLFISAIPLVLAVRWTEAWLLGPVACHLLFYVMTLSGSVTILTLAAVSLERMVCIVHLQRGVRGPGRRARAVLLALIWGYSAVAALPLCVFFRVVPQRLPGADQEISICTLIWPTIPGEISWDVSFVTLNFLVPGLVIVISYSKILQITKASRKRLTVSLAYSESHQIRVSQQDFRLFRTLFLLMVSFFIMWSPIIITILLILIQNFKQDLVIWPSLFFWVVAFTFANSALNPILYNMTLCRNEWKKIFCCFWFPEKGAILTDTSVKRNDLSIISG
Kind of series: Agonist activity at human GPR120 expressed in CHO cells assessed as increase in intracellular calcium flux by Fluo-8 dye based FLIPR assay. The class given is functional, cell-based. The essentials: as §1

T1 sequence (O14842 whole entry): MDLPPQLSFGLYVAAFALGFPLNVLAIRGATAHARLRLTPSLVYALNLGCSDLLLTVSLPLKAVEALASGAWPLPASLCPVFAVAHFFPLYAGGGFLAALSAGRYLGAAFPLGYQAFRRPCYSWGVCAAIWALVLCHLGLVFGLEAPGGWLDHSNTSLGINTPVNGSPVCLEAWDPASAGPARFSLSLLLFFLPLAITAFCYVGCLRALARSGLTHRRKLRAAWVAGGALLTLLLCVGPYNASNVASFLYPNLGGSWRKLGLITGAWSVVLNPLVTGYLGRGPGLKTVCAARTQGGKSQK

As to `O=C(O)CCc1ccc(OCc2ccc(CN3CCC4(CC3)CC(CCOc3ccc(F)cc3)CCO4)cc2)cc1` (stereo not given), in series [1], the %max is 55%. The EC50 in series [2] was 2060 nM.
On to `O=C(O)CCc1ccc(OCc2ccc(CN3CCC4(CC3)CC(CCOc3ncccn3)CCO4)cc2)cc1` (stereo not given), for which, in series [1], the %max is 54.5%. In [2], the 50% effective concentration (EC50) came to 3870 nM.
For the compound `O=C(O)CCc1ccc(OCc2ccc(CN3CCC4(CC3)CC(CCOc3cnccn3)CCO4)cc2)cc1` (stereo not given), the %max in series [1] worked out at 83.5%. For the same compound, the EC50 in series [2] is 1480 nM.
Take `Cc1cccc(OCCC2CCOC3(CCN(Cc4ccc(COc5ccc(CCC(=O)O)cc5)cc4)CC3)C2)n1.Cl.Cl` (stereo not given): the EC50 was above 10000 nM in [3], 260 nM in series [2], above 10000 nM in series [8] and above 10000 nM in series [9]. Moreover, the CL int at 2 µM in series [4] is 72.8 µL/min/mg. The solubility kinetic in [5] was 228 µM. Further, the %max in [1] was 100%. Also, the half-life at 2 µM in series [6] came out at 22.9 min. Moreover, in series [7], the Papp A→B at 2 h, 10 µM was found to be 7.3 ×10⁻⁶ cm/s.
On to `Cc1ccnc(OCCC2CCOC3(CCN(Cc4ccc(COc5ccc(CCC(=O)O)cc5)cc4)CC3)C2)c1` (stereo not given), for which the %max in series [1] is 110%. Further, in [2], the EC50 was 1110 nM.
On to `Cc1cnc(C)c(OCCC2CCOC3(CCN(Cc4ccc(COc5ccc(CCC(=O)O)cc5)cc4)CC3)C2)n1` (stereo not given), for which the %max in series [1] came out at 80.2%. Also, in [2], the EC50 is 1140 nM.
For the compound `Cc1nccnc1OCCC1CCOC2(CCN(Cc3ccc(COc4ccc(CCC(=O)O)cc4)cc3)CC2)C1` (stereo not given), the %max in series [1] was 105%. In series [2], the EC50 was 1270 nM.
`O=C(O)CCc1ccc(OCc2ccc(CN3CCC4(CCCCO4)CC3)cc2)cc1`: in series [2], the EC50 is above 20000 nM.
With `O=C(O)CCc1ccc(OCc2ccc(CN3CCC4(CC3)CC(CCOc3ccc(C(F)(F)F)cn3)CCO4)cc2)cc1` (stereo not given), in series [1], the %max amounted to 79.2%. The EC50 in [2] amounted to 33500 nM.
Consider `O=C(O)CCc1ccc(OCc2ccc(CN3CCC4(CC3)CC(Oc3ccccn3)CCO4)cc2)cc1` (stereo not given), for which the EC50 in series [2] was found to be 900 nM.
As to `O=C(O)CCc1ccc(OCc2ccc(CN3CCC4(CC3)CC(CCOc3cccnc3)CCO4)cc2)cc1` (stereo not given), the %max in series [1] was 61.7%. Also, the EC50 in [2] was found to be 2560 nM.
The matching figures for `O=C(O)CCc1ccc(OCc2ccc(CN3CCC4(CC3)CC(CCOc3ncnc5c3CCC5)CCO4)cc2)cc1` (stereo not given): 78.4% and 1260 nM.
For `O=C(O)CCc1ccc(OCc2ccc(CN3CCC4(CC3)CC(CCOc3ccc5ccccc5n3)CCO4)cc2)cc1` (stereo not given), the %max in [1] was 83.4%. In series [2], the EC50 stood at 2360 nM.
As for `O=C(O)CCc1ccc(OCc2ccc(CN3CCC4(CC3)CC(CCOc3ccncc3)CCO4)cc2)cc1` (stereo not given), in series [1], the %max came to 48.5%. Further, the EC50 in series [2] was found to be 6100 nM.
Regarding `O=C(O)CCc1ccc(OCc2ccc(CN3CCC4(CC3)CC(CCOc3nc(C5CC5)nc5c3CCC5)CCO4)cc2)cc1` (stereo not given), the %max in series [1] was 60.5%. Besides, the concentration for a half-maximal effect (EC50) in series [2] came to 1210 nM.
